Experimental data from different studies.
Target: Serine/threonine-protein kinase PLK2 (PLK2, Homo sapiens, UniProt Q9NYY3)

For `N[C@@H]1CCN(c2nccc(-c3cnn4ncccc34)n2)C1`, the remaining binding was 100% (binding; 1 µM).
`CC(C)(O)[C@H]1CC[C@H](Nc2ccc3ncc(-c4cccc(C(F)(F)F)c4)n3n2)CC1` has a remaining activity of 93.5% (enzyme activity; inhibitor; 1 µM).
For `CN1CC(Oc2cnc(C#N)cc2-c2ccn3nc(NC(=O)C4CC4)cc3c2)C1`, the inhibition was 1% (enzyme activity; inhibitor; 1 µM).
The remaining activity of `O=C(Nc1cnn(-c2csc(C(=O)NC3COC3)c2)c1)Nc1c(F)cccc1Cl` is reported as 100% (enzyme activity; inhibitor; 5 µM).
`CCN(CC)CCNC(=O)c1c(C)[nH]c(/C=C2\C(=O)Nc3ccc(F)cc32)c1C` gave an inhibition of -2% (enzyme activity; inhibitor; 0.3 µM).
`CCCCN(CCCC)C(=O)CN1C[C@@H](c2cc(OC)c3c(c2)OCO3)[C@H](C(=O)O)[C@H]1CC(C)(C)CCC` gave a remaining binding of 98.4% (cell-free assay; competition with immobilised ligand; 1 µM).
`Cc1ccc(C(=O)Nc2ccc(CN3CCN(C)CC3)c(C(F)(F)F)c2)cc1C#Cc1cnc2cccnn12` gave a remaining activity of 94% (enzyme activity; inhibitor; 23.5 nM).
The remaining binding of `C[C@H](c1ccnc(Nc2nc3ccc(-c4cc(N(C)C)ncn4)cc3[nH]2)c1)N1CCN(C(=O)CC(F)(F)F)CC1` is reported as 100% (cell-free assay; competition with immobilised ligand; 0.1 µM).
`COc1cc2ncnc(Nc3ccc(Oc4ccccc4)cc3C)c2cc1OC` has an inhibition of 5% (enzyme activity; inhibitor; 1 µM).
`O=C(O)[C@H]1[C@H](Cn2nnc3ccccc3c2=O)CC[C@@H]1C(=O)c1ccc(OCCC2CCOCC2)cc1` has a remaining binding of 100% (cell-free assay; competition with immobilised ligand; 1 µM).
`CNC(=O)c1cc(Oc2ccc(NC(=O)Nc3ccc(Cl)c(C(F)(F)F)c3)cc2)ccn1` has an inhibition of 15% (enzyme activity; inhibitor; 10 µM).
`CO[C@@H](C)c1c(Nc2ccc([C@@H](N(C)C(=O)C3CCS(=O)(=O)CC3)C(F)(F)F)cc2)cnc2cc(Cl)nn12` has a remaining binding of 100% (cell-free assay; competition with immobilised ligand; 1 µM).
`Cc1ccc(Nc2nccc(N(C)c3ccc4c(C)n(C)nc4c3)n2)cc1S(N)(=O)=O` gave an inhibition of -4% (enzyme activity; inhibitor; 10 µM).
With `COc1cccc(CNC(=O)c2nc3scc(COCc4ccc(C(=O)O)cc4)c3c(=O)[nH]2)c1` the remaining binding was 56.7% (cell-free assay; competition with immobilised ligand; 1 µM).
`Nc1ncnc2occ(-c3ccc(NC(=O)Nc4cc(C(F)(F)F)ccc4F)cc3)c12` gave a remaining signal of 0.1% (cell-free assay; inhibitor; 20 µM).
For `CC(C)(C)c1nc2c(s1)c1nc(N)ncc1c1ccc(NS(=O)(=O)c3c(F)cccc3F)c(F)c12`, the remaining activity was 91% (enzyme activity; inhibitor; radiometric; 1 µM).
The remaining signal of `COc1cc(Nc2c(C#N)cnc3cc(OCCCN4CCN(C)CC4)c(OC)cc23)c(Cl)cc1Cl` is reported as 100% (cell-free assay; 0.5 µM).
`COc1cc(Cl)c(C(=O)N[C@@H](CN[C@H]2CC[C@@H](N)CC2)Cc2ccc(C#N)cc2)cc1-c1ccc(CN[C@H](C)c2ccc(C)cc2)o1` gave a remaining activity of 96% (enzyme activity; inhibitor; 1 µM).
For `CCCS(=O)(=O)Nc1ccc(F)c(C(=O)c2c[nH]c3ncc(-c4ccc(Cl)cc4)cc23)c1F`, the inhibition was less than 10% (enzyme activity; inhibitor; 1 µM).
`COc1cc2c(Nc3ccc(Br)cc3F)ncnc2cc1OCC1CCN(C)CC1` has a remaining signal of 103% (cell-free assay; 0.5 µM).
`CC(=O)C1=C(C)N(c2cccc(C(F)(F)F)c2)C(=O)N[C@@H]1c1ccc(C#N)nc1` has a remaining binding of 97.8% (cell-free assay; competition with immobilised ligand; 1 µM).
With `Cc1ccc(NC(=O)c2ccc(C)c(C(F)(F)F)c2)cc1C#Cc1nn(C2CCC(O)CC2)c2ncnc(N)c12` (stereo not drawn) the remaining signal was 109% (cell-free assay; 10 µM).
`Cc1ccc(NC(=O)c2ccc(CN3CCN(C)CC3)cc2)cc1Nc1nc(-c2cccnc2)cs1` gave a remaining signal of 97.9% (cell-free assay; 0.5 µM).
With `O=C1CCc2cc(Nc3cc(OC4CCOCC4)c([N+](=O)[O-])cc3Cl)ccc2N1` the remaining binding was 92% (cell-free assay; competition with immobilised ligand; 1 µM).
